Assay results reported in ChEMBL document CHEMBL3272032, “Antifolate studies. Activities of 40 potential antimalarial compounds against sensitive and chlorguanide triazine resistant strains of folate-requiring bacteria and Escherichia coli” (J Med Chem, 1977).
The source made the active and inactive calls. No cut-off for these calls is given here.

How the values were obtained:
[1] = tested on: Lacticaseibacillus casei; experiment: Antibacterial activity against chlorguanide triazine-resistant Lactobacillus casei ATCC 7469 assessed as reduction in growth in presence of 0.001 ug/ml folic acid; format: functional, organism-based
Procedure, shortened: (§1)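 Folate-requiring strains grown in medium with folic acid, 0.002 µg/ml for S. faecium and 0.001 µg/ml for L. casei; P. cerevisiae given folinic acid, 0.001 µg/ml. Resistant substrains came from serial transfer in rising chlorguanide triazine, and the most resistant were used. Compounds tested up to 1000 µg/ml, or 100 µg/ml when supply was limited. Growth read as Klett turbidity; IC50 is the µM concentration giving 50% growth inhibition.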

[2] = tested on: Lacticaseibacillus casei; experiment: Antibacterial activity against chlorguanide triazine-resistant Lactobacillus casei ATCC 7469 assessed as reduction in growth; format: functional, organism-based; procedure, shortened: as §1
[3] = tested on: Plasmodium berghei; experiment: Antimalarial activity against Plasmodium berghei infected in sc dosed mouse assessed as active dose required to increase of 100% in mean survival time; format: functional; conditions: read-out: MED
Procedure, shortened: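 Mice received a standard blood-induced P. berghei inoculum and were then treated with one subcutaneous dose of compound suspended in peanut oil. The minimum active dose is the lowest dose that raised mean survival time by 100%.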

[4] = tested on: Enterococcus faecium; experiment: Antibacterial activity against chlorguanide triazine-resistant Streptococcus faecium ATCC 8043 assessed as reduction in growth; format: functional, organism-based; procedure, shortened: as §1
[5] = tested on: Enterococcus faecium; experiment: Antibacterial activity against chlorguanide triazine-resistant Streptococcus faecium ATCC 8043 assessed as reduction in growth in presence of 0.002 ug/ml folic acid; format: functional, organism-based; procedure, shortened: as §1
[6] = tested on: Enterococcus faecium; experiment: Antibacterial activity against sensitive Streptococcus faecium ATCC 8043 assessed as reduction in growth; format: functional, organism-based; procedure, shortened: as §1
[7] = tested on: Lacticaseibacillus casei; experiment: Antibacterial activity against sensitive Lactobacillus casei ATCC 7469 assessed as reduction in growth in presence of 0.001 ug/ml folic acid; format: functional, organism-based
Procedure, shortened: (§2)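 Folate-requiring strains in the medium of the earlier assay method. Folic acid was 0.002 μg/ml for S. faecium and 0.001 μg/ml for L. casei. Turbidity read on a Klett-Summerson colorimeter. IC50 is the micromolar concentration reducing growth to 50% of control. Top concentration was 1000 μg/ml, or 100 μg/ml if supply was limited.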

[8] = Antibacterial activity against sensitive Pediococcus cerevisiae ATCC 808 assessed as reduction; format: functional
Procedure, shortened: (§3)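 P. cerevisiae grown with folinic acid at 0.001 μg/ml in the earlier-described medium. Turbidity read on a Klett-Summerson colorimeter. IC50 is the micromolar concentration reducing growth to 50% of control. Top concentration was 1000 μg/ml, or 100 μg/ml when supply was limited.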

[9] = tested on: Pediococcus; experiment: Antibacterial activity against chlorguanide triazine-resistant Pediococcus cerevisiae ATCC 808 assessed as reduction in growth in presence of 0.001 ug/ml folinic acid; format: functional; procedure, shortened: as §1
[10] = tested on: Lacticaseibacillus casei; experiment: Fold increase in resistance, ratio of IC50 for chlorguanide triazine-resistant Lactobacillus casei ATCC 7469 to IC50 for sensitive Lactobacillus casei ATCC 7469; format: functional
Procedure, shortened: (§4)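 Resistant substrains were made by serial transfer in rising concentrations of cycloguanil, and the most resistant isolate of each organism was used. Both strains were assayed turbidimetrically under identical conditions. FIR = IC50 of the resistant strain divided by IC50 of the sensitive parent.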

[11] = tested on: Pediococcus; experiment: Fold increase in resistance, ratio of IC50 for chlorguanide triazine-resistant Pediococcus cerevisiae ATCC 808 to IC50 for sensitive Pediococcus cerevisiae ATCC 808; format: functional; procedure, shortened: as §4
[12] = tested on: Pediococcus; experiment: Antibacterial activity against sensitive Pediococcus cerevisiae ATCC 808 assessed as reduction in growth in presence of 0.001 ug/ml folinic acid; format: functional; procedure, shortened: as §3
[13] = tested on: Plasmodium berghei; experiment: Antimalarial activity against Plasmodium berghei infected in sc dosed mouse assessed as dose required to survivors for period of 60 days; format: functional
Procedure, shortened: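 Mice infected with a blood-induced P. berghei inoculum were given one subcutaneous dose in peanut oil. Survivors at 60 days counted as cured. The minimum curative dose is the lowest dose that cured any mouse.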

[14] = tested on: Escherichia coli; experiment: Antibacterial activity against sensitive Escherichia coli ATCC 10536 assessed as reduction in growth in presence of p-aminobenzoic acid; format: functional, organism-based
Procedure, shortened: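 Reversal test. Drug inhibition was challenged with PABA in Sahyun et al. medium plus 0.6% acid-hydrolyzed casein. Growth read as turbidity on a Klett-Summerson colorimeter. Scored as reversal or nonreversal of the drug inhibition.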

[15] = tested on: Lacticaseibacillus casei; experiment: Antibacterial activity against sensitive Lactobacillus casei ATCC 7469 assessed as reduction; format: functional, organism-based; procedure, shortened: as §1
[16] = tested on: Enterococcus faecium; experiment: Antibacterial activity against sensitive Streptococcus faecium ATCC 8043 assessed as reduction in growth in presence of 0.002 ug/ml folic acid; format: functional, organism-based; procedure, shortened: as §2
[17] = Antibacterial activity against chlorguanide triazine-resistant Pediococcus cerevisiae ATCC 808 assessed as reduction in growth; format: functional; procedure, shortened: as §1
[18] = tested on: Escherichia coli; experiment: Antibacterial activity against sensitive Escherichia coli ATCC 10536 assessed as reduction in growth; format: functional, organism-based
Procedure, shortened: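 Growth inhibition in Sahyun et al. medium plus 0.6% acid-hydrolyzed casein. Growth read as turbidity on a Klett-Summerson photoelectric colorimeter. IC50 is the micromolar concentration giving 50% growth inhibition. Top concentration was 1000 μg/ml, or 100 μg/ml when compound was limited.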

[19] = tested on: Enterococcus faecium; experiment: Fold increase in resistance, ratio of IC50 for chlorguanide triazine-resistant Streptococcus faecium ATCC 8043 to IC50 for sensitive Streptococcus faecium ATCC 8043; format: functional
Procedure, shortened: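 Resistant S. faecium substrain raised by serial transfer in increasing chlorguanide triazine. IC50 (µM, 50% growth inhibition by turbidity) was found for resistant and parent strains in folic acid (0.002 µg/ml) medium. Fold increase taken as IC50 resistant / IC50 sensitive.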

SMILES	inhibition [1]	IC50 [2]	minimal effective dose [3]	IC50 [4]	inhibition [5]	IC50 [6]	inhibition [7]	IC50 [8]	inhibition [9]	Ratio IC50 [10]	Ratio IC50 [11]	inhibition [12]	MCD [13]	inhibition [14]	IC50 [15]	inhibition [16]	IC50 [17]	IC50 [18]	Ratio IC50 [19]
CC(C)c1nc2nc(N)nc(N)c2nc1C(C)C	inactive	500 nM	640 mg/kg	0.3 µM	inactive	0.005 µM	inactive	0.07 µM	inactive	0.16	7	inactive	640 mg/kg	Active	3.2 µM	inactive	0.5 µM	8.1 µM	60
CN(Cc1cnc2nc(N)nc(N)c2n1)c1ccc(C(=O)N[C@@H](CCC(=O)O)C(=O)O)cc1 [METHOTREXATE]	Active	0.01 nM	> 640 mg/kg	0.01 µM	Active	0.002 µM	Active	0.4 µM	inactive	0.17	4	inactive	>640 mg/kg	Active	6e-05 µM	Active	1.5 µM	143 µM	5
CC1(C)N=C(N)N=C(N)N1OCCCOc1cc(Cl)c(Cl)cc1Cl	inactive	400 nM	20 mg/kg	0.019 µM	inactive	0.0001 µM	inactive	0.003 µM	inactive	19	267	inactive	160 mg/kg	Active	0.021 µM	inactive	0.8 µM	1.7 µM	190
N=C(N)N/N=C(\c1ccc(F)cc1)c1ccc(C(F)(F)F)cc1	Active	30000 nM	40 mg/kg	35 µM	Active	64 µM	Active	22 µM	Active	1	1	Active	160 mg/kg	Active	31 µM	Active	21 µM	17 µM	0.6
COc1cc(Cc2cnc(N)nc2N)cc(OC)c1OC [TRIMETHOPRIM]	inactive	17 nM	> 640 mg/kg	1.2 µM	inactive	0.08 µM	inactive	11.7 µM	inactive	0.09	6	inactive	>640 mg/kg	Active	0.19 µM	inactive	67.5 µM	0.4 µM	15
CCc1nc(N)nc(N)c1-c1ccc(Cl)cc1 [PYRIMETHAMINE]	inactive	240 nM	10 mg/kg	10.5 µM	inactive	0.008 µM	inactive	4 µM	inactive	0.05	3	inactive	40 mg/kg	Active	5.1 µM	inactive	12 µM	76 µM	1300
Nc1nc(N)c2cc(Sc3ccc(Cl)cc3)ccc2n1	inactive	10 nM	5 mg/kg	0.18 µM	inactive	0.001 µM	inactive	0.028 µM	inactive	0.36	14.3	inactive	40 mg/kg	Active	0.028 µM	inactive	0.4 µM	0.4 µM	180
ClC(Cl)(Cl)c1ccc(C(Cl)(Cl)Cl)cc1	Active	990000 nM	640 mg/kg	1900 µM	Active	2000 µM	Active	959 µM	Active	1	2	Active	640 mg/kg	Active	1000 µM	Active	2000 µM	262 µM	1
CCCCN(CCCC)CC(O)c1cc(-c2ccc(Cl)c(Cl)c2)nc2c(Cl)cc(Cl)cc12 (centres undefined)	Active	250000 nM	5 mg/kg	572 µM	Active	327 µM	Active	290 µM	Active	2	1	Active	20 mg/kg	Active	170 µM	Active	354 µM	182 µM	2
CCN1CCCC(Nc2cc(C)nc(NC(=N)Nc3ccc(Cl)c(Cl)c3)n2)C1 (centres undefined)	Active	55700 nM	20 mg/kg	121 µM	Active	227 µM	Active	32 µM	Active	0.85	1	Active	40 mg/kg	Active	65.1 µM	Active	39 µM	85 µM	0.53
Nc1nc(N)c2cc(SCc3ccc(Cl)cc3)ccc2n1	inactive	40 nM	320 mg/kg	1 µM	inactive	0.04 µM	inactive	0.05 µM	inactive	0.2	28	inactive	640 mg/kg	Active	0.2 µM	inactive	1.4 µM	2.9 µM	25
